Data taken from ChEMBL document CHEMBL1177835, “A note to the biological activity of benzoxazine derivatives containing the thioxo group” (Eur J Med Chem, 2010).
In brackets after ≈: the same amount, converted by molar mass.

What was measured:
[1] = test system: Mycobacterium tuberculosis; test: Antimycobacterial activity against Mycobacterium tuberculosis CNCTC My 331/88 after 14 days by microdilution method; format: functional; settings: CNCTC My 331/88, 336 h
How it was run: (§1)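 MIC determined by a dilution micromethod. Strains came from the Czech National Collection of Type Cultures, Prague. Compounds were added to the medium as DMSO solutions. Each inoculum was also plated in parallel on Löwenstein–Jensen medium to check its sterility and growth. The M. avium strain is identical with ATCC 25291 and resistant to INH.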

[2] = test system: Mycobacterium tuberculosis; test: Antimycobacterial activity against Mycobacterium tuberculosis CNCTC My 331/88 after 21 days by microdilution method; format: functional; settings: CNCTC My 331/88, 504 h; how it was run: as §1
Mycobacterium avium [3] = test: Antimycobacterial activity against Mycobacterium avium CNCTC My 330/88 after 14 days by microdilution method; format: functional; settings: CNCTC My 330/88, 336 h; how it was run: as §1
Mycobacterium avium [4] = test: Antimycobacterial activity against Mycobacterium avium CNCTC My 330/88 after 21 days by microdilution method; format: functional; settings: CNCTC My 330/88, 504 h; how it was run: as §1
Mycobacterium kansasii [5] = test: Antimycobacterial activity against Mycobacterium kansasii CNCTC My 235/80 after 14 days by microdilution method; format: functional; settings: CNCTC My 235/80, 336 h
How it was run: (§2)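 Dilution micromethod for MIC; compounds added to medium as DMSO solutions. Each strain also inoculated onto Löwenstein–Jensen medium to control inoculum sterility and growth. Strain 6509/96 is a clinical isolate; CNCTC strains from the Czech national type culture collection.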

Mycobacterium kansasii [6] = test: Antimycobacterial activity against Mycobacterium kansasii CNCTC My 235/80 after 21 days by microdilution method; format: functional; settings: CNCTC My 235/80, 504 h; how it was run: as §2
Mycobacterium kansasii [7] = test: Antimycobacterial activity against Mycobacterium kansasii 6509/96 after 14 days by microdilution method; format: functional; settings: 6509/96, 336 h; how it was run: as §2
Mycobacterium kansasii [8] = test: Antimycobacterial activity against Mycobacterium kansasii 6509/96 after 21 days by microdilution method; format: functional; settings: 6509/96, 504 h; how it was run: as §2
HeLa = test: Cytotoxicity against human HeLa cells after 72 hrs by using methylene blue staining; format: functional, cell-based
How it was run: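 HeLa cells in RPMI 1640 with supplements, preincubated 48 h without compound. Compound dilutions were then applied to subconfluent monolayers for 72 h at 37 °C, 5% CO2. Cells were glutaraldehyde-fixed, stained with 0.05% methylene blue, eluted with 0.33 N HCl and read at OD 660 nm. CC50 taken at 50% intersection versus negative control.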

K562 = test: Antiproliferative activity against human K562 cells after 72 hrs by celltiter-blue assay; format: functional, cell-based
How it was run: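 K-562 grown in RPMI 1640 with ultraglutamine, gentamicin, 10% heat-inactivated FBS at 37 °C; about 10,000 cells/well. Compounds dissolved in DMSO and diluted in DMEM, incubated 72 h at 37 °C, 5% CO2. Viability read by CellTiter-Blue resazurin reduction. GI50 taken where the dose-response curve crosses 50% of untreated control.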

HUVEC = test: Antiproliferative activity against HUVEC after 72 hrs by using methylene blue staining; format: cell-based; settings: human
How it was run: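 HUVEC in culture medium with ultraglutamine, gentamicin, 10% heat-inactivated FBS, 37 °C. Harvested in log phase by trypsinization; about 10,000 cells/well. Compounds in DMSO, diluted in DMEM, incubated 72 h at 37 °C, 5% CO2. Cells then glutaraldehyde-fixed, stained with 0.05% methylene blue for 15 min, eluted with 0.33 N HCl, OD 660 nm. GI50 taken at 50% intersection versus untreated control.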

Row | SMILES | MIC [1] [µM] | MIC [2] [µM] | MIC (Mycobacterium avium [3]) [µM] | MIC (Mycobacterium avium [4]) [µM] | MIC (Mycobacterium kansasii [5]) [µM] | MIC (Mycobacterium kansasii [6]) [µM] | MIC (Mycobacterium kansasii [7]) [µM] | MIC (Mycobacterium kansasii [8]) [µM] | Activity (HeLa) | Activity (K562) | Activity (HUVEC)
1 | Cc1ccc2oc(=O)n(Cc3ccccc3)c(=O)c2c1 | 32 (≈ 8.55 µg/mL) | 62.5 (≈ 16.7 µg/mL) | 32 (≈ 8.55 µg/mL) | 62.5 (≈ 16.7 µg/mL) | 62.5 (≈ 16.7 µg/mL) | 62.5 (≈ 16.7 µg/mL) | 62.5 (≈ 16.7 µg/mL) | 125 (≈ 33.4 µg/mL) | Toxic | Toxic | Toxic
2 | O=c1oc2c(Cl)cc(Cl)cc2c(=O)n1Cc1ccc(Cl)c(Cl)c1 | 62.5 (≈ 24.4 µg/mL) | 125 (≈ 48.9 µg/mL) | 125 (≈ 48.9 µg/mL) | 125 (≈ 48.9 µg/mL) | 125 (≈ 48.9 µg/mL) | 125 (≈ 48.9 µg/mL) | 125 (≈ 48.9 µg/mL) | 125 (≈ 48.9 µg/mL) | Toxic | Toxic | Toxic
3 | NNC(=O)c1ccncc1 [ISONIAZID] | 1 (≈ 0.137 µg/mL) | 1 (≈ 0.137 µg/mL) | > 250 | > 250 | > 250 | > 250 | 8 (≈ 1.1 µg/mL) | 8 (≈ 1.1 µg/mL) |  |  | 
4 | O=c1oc2ccc(Cl)cc2c(=S)n1Cc1ccc(Cl)c(Cl)c1 | 32 (≈ 11.9 µg/mL) | 32 (≈ 11.9 µg/mL) | 62.5 (≈ 23.3 µg/mL) | 62.5 (≈ 23.3 µg/mL) | 62.5 (≈ 23.3 µg/mL) | 62.5 (≈ 23.3 µg/mL) | 62.5 (≈ 23.3 µg/mL) | 62.5 (≈ 23.3 µg/mL) | Toxic | Toxic | Toxic
5 | Fc1ccc(Cn2c(=S)oc3ccc(Cl)cc3c2=S)cc1 | 1 (≈ 0.338 µg/mL) | 2 (≈ 0.676 µg/mL) | 8 (≈ 2.7 µg/mL) | 16 (≈ 5.41 µg/mL) | 8 (≈ 2.7 µg/mL) | 16 (≈ 5.41 µg/mL) | 8 (≈ 2.7 µg/mL) | 16 (≈ 5.41 µg/mL) |  |  | 
6 | O=c1oc2ccc(Cl)cc2c(=O)n1Cc1ccc(Cl)c(Cl)c1 | 16 (≈ 5.71 µg/mL) | 16 (≈ 5.71 µg/mL) | 16 (≈ 5.71 µg/mL) | 32 (≈ 11.4 µg/mL) | 62.5 (≈ 22.3 µg/mL) | 62.5 (≈ 22.3 µg/mL) | 62.5 (≈ 22.3 µg/mL) | 62.5 (≈ 22.3 µg/mL) | Toxic | Toxic | Toxic
7 | O=c1oc2ccccc2c(=O)n1Cc1ccc(Cl)c(Cl)c1 | 32 (≈ 10.3 µg/mL) | 32 (≈ 10.3 µg/mL) | 32 (≈ 10.3 µg/mL) | 32 (≈ 10.3 µg/mL) | 62.5 (≈ 20.1 µg/mL) | 62.5 (≈ 20.1 µg/mL) | 62.5 (≈ 20.1 µg/mL) | 62.5 (≈ 20.1 µg/mL) | Toxic | Toxic | Toxic
8 | O=c1oc2ccc(Br)cc2c(=O)n1Cc1ccccc1 | 62.5 (≈ 20.8 µg/mL) | 62.5 (≈ 20.8 µg/mL) | 62.5 (≈ 20.8 µg/mL) | 62.5 (≈ 20.8 µg/mL) | 62.5 (≈ 20.8 µg/mL) | 125 (≈ 41.5 µg/mL) | 62.5 (≈ 20.8 µg/mL) | 125 (≈ 41.5 µg/mL) | Toxic | Toxic | Toxic
9 | O=c1oc2ccc(Br)cc2c(=O)n1Cc1ccc(Cl)c(Cl)c1 | 32 (≈ 12.8 µg/mL) | 32 (≈ 12.8 µg/mL) | 32 (≈ 12.8 µg/mL) | 32 (≈ 12.8 µg/mL) | 62.5 (≈ 25.1 µg/mL) | 62.5 (≈ 25.1 µg/mL) | 62.5 (≈ 25.1 µg/mL) | 62.5 (≈ 25.1 µg/mL) | Toxic | Toxic | Toxic
10 | S=c1oc2c(Cl)cc(Cl)cc2c(=S)n1Cc1ccc(Cl)c(Cl)c1 | 32 (≈ 13.5 µg/mL) | 32 (≈ 13.5 µg/mL) | 62.5 (≈ 26.4 µg/mL) | 62.5 (≈ 26.4 µg/mL) | 62.5 (≈ 26.4 µg/mL) | 62.5 (≈ 26.4 µg/mL) | 62.5 (≈ 26.4 µg/mL) | 62.5 (≈ 26.4 µg/mL) |  |  | 
11 | S=c1oc2ccccc2c(=S)n1Cc1ccc(Cl)c(Cl)c1 | 1 (≈ 0.354 µg/mL) | 2 (≈ 0.709 µg/mL) | 0.5 (≈ 0.177 µg/mL) | 0.5 (≈ 0.177 µg/mL) | 4 (≈ 1.42 µg/mL) | 4 (≈ 1.42 µg/mL) | 4 (≈ 1.42 µg/mL) | 4 (≈ 1.42 µg/mL) |  |  | 
12 | S=c1oc2ccccc2c(=S)n1Cc1ccccc1 | 1 (≈ 0.285 µg/mL) | 1 (≈ 0.285 µg/mL) | 1 (≈ 0.285 µg/mL) | 1 (≈ 0.285 µg/mL) | 2 (≈ 0.571 µg/mL) | 2 (≈ 0.571 µg/mL) | 1 (≈ 0.285 µg/mL) | 2 (≈ 0.571 µg/mL) |  |  | 
